Laboratory results from ChEMBL document CHEMBL4725347, “Discovery of a Monoiodo Aza-BODIPY Near-Infrared Photosensitizer: in vitro and in vivo Evaluation for Photodynamic Therapy” (J Med Chem, 2020).

Columns and labels:
[1] = Absorption property of the compound in chloroform assessed as absorption coefficient by UV-visible spectrophotometric method; assay type: physicochemical
Outline: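 Electronic absorption spectra recorded by UV-visible spectrophotometry at room temperature. Solvents were chloroform, isopropanol, acetonitrile, DMF, and PBS buffer containing 1% Cremophor EL/1,2-propanediol (10:3, v:v). Chloroform data were referenced to the non-halogenated parent dye.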

[2] = Induction of singlet oxygen generation in PBS containing 1% Cremophor EL/1,2-propanediol (10:3, v:v) system assessed as relative rate of DPBF degradation to MB at 1 uM irradiated with 90 mW/cm2 halogen light; assay type: functional
Outline: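 Singlet oxygen generation measured with 1,3-diphenylisobenzofuran (DPBF) as scavenger. The decrease in DPBF absorbance at 411 nm was monitored over time during light irradiation, and the photodegradation rate was calculated.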

[3] = test system: HeLa; experiment: Induction of apoptosis in human HeLa cells assessed as necrotic cells at 40 nM preincubated for 3 hrs followed by 54 J/cm2 light irradiation and measured after 24 hrs by Annexin-V-FITC/propidium iodide staining based flow cytometry (reference value: 2.8%); assay type: functional
Outline: (§1)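 HeLa cells in six-well plates were exposed to compound for 3 h, irradiated (λ > 590 nm), and incubated 24 h at 37 °C. Cells were then harvested, washed with PBS, and stained with annexin V-FITC/PI for 20 min at room temperature before immediate flow cytometry. Untreated, unirradiated cells served as control.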

[4] = test system: HeLa; experiment: Induction of apoptosis in human HeLa cells assessed as late apoptotic cells at 200 nM preincubated for 3 hrs followed by 54 J/cm2 light irradiation and measured after 24 hrs by Annexin-V-FITC/propidium iodide staining based flow cytometry (reference value: 5.92%); assay type: functional; outline: as §1
[5] = test system: HeLa; experiment: Induction of apoptosis in human HeLa cells assessed as necrotic cells at 200 nM preincubated for 3 hrs followed by 54 J/cm2 light irradiation and measured after 24 hrs by Annexin-V-FITC/propidium iodide staining based flow cytometry (reference value: 2.8%); assay type: functional; outline: as §1
[6] = test system: HeLa; experiment: Induction of reactive oxygen species generation in human HeLa cells incubated for 3 hrs prior to H2DCFDA addition for 20 mins followed by 54 J/cm2 light irradiation by confocal scanning microscopic analysis; assay type: functional, cell-based
Outline: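 HeLa cells were exposed to 0.004, 0.02, 0.10, 0.5 or 2.5 μM for 3 h, washed, and loaded with H2DCFDA 10 μM in PBS for 20 min at 37 °C. After washing, cells in PBS were irradiated with 54 J/cm² (λ > 590 nm) or kept dark. Fluorescence was read by confocal microscopy and by plate reader (ex 485/em 538 nm).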

[7] = Drug uptake in Balb/c nu/nu mouse xenografted with human HeLa cells at 2 mg/kg, iv measured up to 3 hrs by fluorescence imaging analysis; assay type: ADME, organism-based; conditions: in vivo
Outline: (§2)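 Female Balb/c nu/nu mice bore subcutaneous HeLa tumors (5×10^6 cells, right back) and received 2 mg/kg via tail vein. Living mice were imaged under isoflurane at time points (ex 680/em 720 nm, 1 s exposure). At set times mice were euthanized and heart, liver, spleen, lungs, kidneys and tumor imaged ex vivo; ROI quantified, mean ± SD, n = 3.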

[8] = Drug uptake in Balb/c nu/nu mouse xenografted with human HeLa cells at 2 mg/kg, iv measured over 10 hrs by fluorescence imaging analysis; assay type: ADME, organism-based; conditions: in vivo; outline: as §2
[9] = Drug uptake in human HeLa cells xenografted Balb/c nu/nu mouse lung at 2 mg/kg, iv measured within 1 hr by fluorescence imaging analysis; assay type: ADME, organism-based; conditions: in vivo; outline: as §2
[10] = Drug uptake in human HeLa cells xenografted Balb/c nu/nu mouse kidney at 2 mg/kg, iv measured within 1 hr by fluorescence imaging analysis; assay type: ADME, organism-based; conditions: in vivo; outline: as §2

Activity [1]: 97000 M⁻¹ cm⁻¹
Drug uptake [7]: Active
Drug uptake [8]: Not Active
Drug uptake [9]: Active
Drug uptake [10]: Active
SMILES: COc1ccc(C2=[N+]3C(=Nc4c(-c5ccccc5)cc(-c5ccc(OC)cc5)n4[B-]3(F)F)C(c3ccccc3)=C2I)cc1
fold change (FC) [2]: 2.4
Activity [3]: 1.73%
Activity [4]: 8.6%
Activity [5]: 2.22%
Activity [6]: Dose-dependent effect
